In brackets after ≈: the same amount, converted by molar mass. Activity calls are given as the source filed them. The rule behind the calls is not given here.
Legend:
[1] = target: T1, Inhibitor of nuclear factor kappa-B kinase subunit alpha (Homo sapiens, UniProt O15111); experiment: Inhibition of IKK1 in presence of 1 uM ATP
T1 sequence (O15111 whole entry): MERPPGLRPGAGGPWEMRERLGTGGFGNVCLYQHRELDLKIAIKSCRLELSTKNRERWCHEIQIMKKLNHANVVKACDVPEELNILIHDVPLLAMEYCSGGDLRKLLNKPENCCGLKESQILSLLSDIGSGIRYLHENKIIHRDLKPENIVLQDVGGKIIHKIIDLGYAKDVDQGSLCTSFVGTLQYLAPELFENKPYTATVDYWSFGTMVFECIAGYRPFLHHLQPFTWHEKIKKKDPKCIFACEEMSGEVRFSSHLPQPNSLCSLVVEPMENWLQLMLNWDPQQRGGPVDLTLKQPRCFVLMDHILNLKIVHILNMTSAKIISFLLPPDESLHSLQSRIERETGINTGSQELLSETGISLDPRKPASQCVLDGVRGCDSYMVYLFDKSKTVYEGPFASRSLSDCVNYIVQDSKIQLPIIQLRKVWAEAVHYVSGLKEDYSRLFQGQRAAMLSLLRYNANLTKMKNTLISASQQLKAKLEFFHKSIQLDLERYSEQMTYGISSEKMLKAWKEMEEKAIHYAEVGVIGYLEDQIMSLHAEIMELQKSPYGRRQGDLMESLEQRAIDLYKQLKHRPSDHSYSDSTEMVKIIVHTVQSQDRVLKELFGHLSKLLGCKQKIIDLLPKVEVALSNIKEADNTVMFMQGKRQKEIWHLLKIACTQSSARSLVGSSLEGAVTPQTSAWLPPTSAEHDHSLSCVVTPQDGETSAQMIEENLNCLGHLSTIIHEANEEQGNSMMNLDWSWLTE

[2] = target: T2, Inhibitor of nuclear factor kappa-B kinase subunit beta (Homo sapiens, UniProt O14920); experiment: Inhibition of IKK2 in presence of 1 uM ATP
T2 sequence (O14920 whole entry): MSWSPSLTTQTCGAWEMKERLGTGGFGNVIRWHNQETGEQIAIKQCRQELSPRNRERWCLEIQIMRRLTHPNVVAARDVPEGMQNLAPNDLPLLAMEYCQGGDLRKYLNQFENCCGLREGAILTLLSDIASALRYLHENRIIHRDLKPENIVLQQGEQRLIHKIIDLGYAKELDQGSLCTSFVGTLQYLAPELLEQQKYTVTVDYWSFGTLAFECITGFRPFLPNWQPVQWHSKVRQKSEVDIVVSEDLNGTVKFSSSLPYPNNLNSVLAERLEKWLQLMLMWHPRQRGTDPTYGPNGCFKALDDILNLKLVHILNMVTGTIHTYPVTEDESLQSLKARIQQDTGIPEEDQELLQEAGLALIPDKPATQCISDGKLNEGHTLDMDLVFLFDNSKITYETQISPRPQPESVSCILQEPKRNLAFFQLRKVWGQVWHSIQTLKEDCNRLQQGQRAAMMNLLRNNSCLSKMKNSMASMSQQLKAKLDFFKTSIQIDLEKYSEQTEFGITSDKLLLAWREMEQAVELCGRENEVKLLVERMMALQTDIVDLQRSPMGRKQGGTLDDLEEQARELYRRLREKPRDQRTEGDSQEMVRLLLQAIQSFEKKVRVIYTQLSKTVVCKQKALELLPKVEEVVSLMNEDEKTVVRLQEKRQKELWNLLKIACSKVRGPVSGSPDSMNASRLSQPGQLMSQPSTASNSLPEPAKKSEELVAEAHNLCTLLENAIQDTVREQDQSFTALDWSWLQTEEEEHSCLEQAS

Blood [3] = experiment: Inhibition of LPS-stimulated TNFalpha production in human Whole blood; type: functional, tissue-based
Albumin = Albumin (Homo sapiens, UniProt P02768); experiment: Binding affinity to human serum albumin; type: ADME; settings: isolated protein
[4] = target: T2, Inhibitor of nuclear factor kappa-B kinase subunit beta; experiment: Inhibition of IKK2 in human A549 cells assessed as inhibition of TNFalpha-induced NFKB activation; type: cell-based
[5] = Half life in rat at 1 mg/kg, iv; type: ADME, organism-based; design: dose 1 mg/kg, route intravenous; settings: in vivo
Outline: (§1)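 Rat pharmacokinetics: 1 mg/kg given IV (n = 2) or orally (n = 1); clearance derived from the IV arm.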

[6] = Clearance in rat at 1 mg/kg, iv; type: ADME, organism-based; design: dose 1 mg/kg, route intravenous; settings: in vivo; outline: as §1
[7] = Oral bioavailability in rat at 1 mg/kg; type: ADME, organism-based; settings: in vivo; outline: as §1
Rattus norvegicus [8] = experiment: Antiinflammatory activity in Lewis rat assessed as inhibition of LPS-induced neutrophil lung infiltration at 30 umol/kg, po administered 30 mins before LPS challenge relative to vehicle-treated control; type: functional, organism-based
Outline: (§2)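 Male Lewis rats (n = 4 per group, vehicle included) dosed orally at 10, 30 and 100 µmol/kg in 2% DMSO/0.5% methylcellulose with NaOH, 30 min before 20 min exposure to aerosolized 0.1 mg/ml E. coli 026:B6 LPS. Neutrophils in BAL fluid counted 4 h post-LPS by differential (Diff-Quick) and haemocytometer counts. Results given as % inhibition versus vehicle, ED50 derived; ANOVA with Dunnett's test.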

Cytochrome P450 2C9 = Cytochrome P450 2C9 (Homo sapiens, UniProt P11712); experiment: inhibition of CYP2C9; type: ADME
[9] = Plasma protein binding in human; type: ADME, cell-free; settings: read-out: PPB (converted)
[10] = Fraction unbound in human plasma; type: ADME, cell-free
Cytochrome P450 3A4 = Cytochrome P450 3A4 (Homo sapiens, UniProt P08684); experiment: inhibition of CYP3A4; type: ADME
[11] = Aqueous solubility of the compound; type: physicochemical; settings: aqueous solution
Cytochrome P450 2D6 = Cytochrome P450 2D6 (Homo sapiens, UniProt P10635); experiment: inhibition of CYP2D6; type: ADME
Hepatocyte [12] = experiment: Intrinsic clearance in rat hepatocytes; type: ADME, cell-based, Liver
Cytochrome P450 1A2 = target: T3, Cytochrome P450 1A2 (Homo sapiens, UniProt P05177); experiment: inhibition of CYP1A2; type: ADME
T3 sequence (P05177 whole entry): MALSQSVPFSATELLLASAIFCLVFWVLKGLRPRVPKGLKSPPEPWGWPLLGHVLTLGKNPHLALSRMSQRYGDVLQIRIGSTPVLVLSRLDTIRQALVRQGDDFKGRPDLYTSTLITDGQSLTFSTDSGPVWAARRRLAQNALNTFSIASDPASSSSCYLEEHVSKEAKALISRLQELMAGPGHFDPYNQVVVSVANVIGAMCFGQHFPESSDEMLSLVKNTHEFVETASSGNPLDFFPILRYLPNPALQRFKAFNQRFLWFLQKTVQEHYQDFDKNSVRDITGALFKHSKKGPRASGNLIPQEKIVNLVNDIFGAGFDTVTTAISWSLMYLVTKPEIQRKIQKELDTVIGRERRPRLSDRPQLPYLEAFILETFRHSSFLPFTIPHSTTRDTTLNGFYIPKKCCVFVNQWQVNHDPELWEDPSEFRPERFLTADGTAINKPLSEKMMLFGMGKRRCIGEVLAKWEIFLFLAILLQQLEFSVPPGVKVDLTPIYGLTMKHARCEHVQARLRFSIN

Rattus norvegicus [13] = experiment: Antiinflammatory activity in po dosed Lewis rat assessed as inhibition of LPS-induced neutrophil lung infiltration compound administered 30 mins before LPS challenge relative to vehicle-treated control; type: functional; outline: as §2
[14] = Volume of distribution in rat; type: ADME, organism-based; settings: in vivo; outline: as §1
Hepatocyte [15] = experiment: Intrinsic clearance in human hepatocytes; type: ADME, cell-based, Liver
Blood [16] = experiment: Inhibition of LPS-stimulated TNFalpha production in rat Whole blood; type: functional, tissue-based
[17] = Plasma protein binding in rat; type: ADME, cell-free; settings: read-out: PPB (converted)
[18] = target: Voltage-gated inwardly rectifying potassium channel KCNH2 (Homo sapiens, UniProt Q12809); experiment: Inhibition of human ERG
Chain of Voltage-gated inwardly rectifying potassium channel KCNH2 (Q12809 whole entry): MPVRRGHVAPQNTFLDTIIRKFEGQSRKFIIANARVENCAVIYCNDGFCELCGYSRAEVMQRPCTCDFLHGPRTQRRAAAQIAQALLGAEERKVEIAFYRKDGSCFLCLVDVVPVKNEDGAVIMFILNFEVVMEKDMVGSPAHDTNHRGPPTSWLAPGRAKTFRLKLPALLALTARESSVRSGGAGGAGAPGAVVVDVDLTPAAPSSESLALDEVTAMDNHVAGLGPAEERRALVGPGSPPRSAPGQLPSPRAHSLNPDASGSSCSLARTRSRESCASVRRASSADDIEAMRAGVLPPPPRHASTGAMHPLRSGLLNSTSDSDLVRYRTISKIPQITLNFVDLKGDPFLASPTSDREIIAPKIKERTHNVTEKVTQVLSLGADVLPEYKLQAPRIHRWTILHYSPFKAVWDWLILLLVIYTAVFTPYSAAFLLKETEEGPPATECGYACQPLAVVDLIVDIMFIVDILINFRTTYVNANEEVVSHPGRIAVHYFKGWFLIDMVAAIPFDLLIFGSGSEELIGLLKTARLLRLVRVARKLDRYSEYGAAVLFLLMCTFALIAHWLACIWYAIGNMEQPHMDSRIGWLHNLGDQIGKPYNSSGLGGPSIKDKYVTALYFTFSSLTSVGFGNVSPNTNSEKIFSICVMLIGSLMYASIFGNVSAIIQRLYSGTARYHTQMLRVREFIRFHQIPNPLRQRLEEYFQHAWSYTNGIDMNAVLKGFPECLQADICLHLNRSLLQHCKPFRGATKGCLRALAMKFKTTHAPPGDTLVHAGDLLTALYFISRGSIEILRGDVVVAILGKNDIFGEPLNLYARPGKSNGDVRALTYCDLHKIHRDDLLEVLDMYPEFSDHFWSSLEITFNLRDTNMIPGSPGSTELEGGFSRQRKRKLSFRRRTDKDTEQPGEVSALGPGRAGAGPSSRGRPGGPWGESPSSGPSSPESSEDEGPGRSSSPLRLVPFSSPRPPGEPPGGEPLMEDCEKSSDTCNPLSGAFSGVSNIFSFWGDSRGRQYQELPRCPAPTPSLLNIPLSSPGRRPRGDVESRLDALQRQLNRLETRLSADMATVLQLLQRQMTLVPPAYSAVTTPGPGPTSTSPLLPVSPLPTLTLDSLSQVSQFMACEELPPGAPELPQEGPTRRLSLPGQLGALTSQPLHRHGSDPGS

Chain of Cytochrome P450 2C9 (P11712 whole entry): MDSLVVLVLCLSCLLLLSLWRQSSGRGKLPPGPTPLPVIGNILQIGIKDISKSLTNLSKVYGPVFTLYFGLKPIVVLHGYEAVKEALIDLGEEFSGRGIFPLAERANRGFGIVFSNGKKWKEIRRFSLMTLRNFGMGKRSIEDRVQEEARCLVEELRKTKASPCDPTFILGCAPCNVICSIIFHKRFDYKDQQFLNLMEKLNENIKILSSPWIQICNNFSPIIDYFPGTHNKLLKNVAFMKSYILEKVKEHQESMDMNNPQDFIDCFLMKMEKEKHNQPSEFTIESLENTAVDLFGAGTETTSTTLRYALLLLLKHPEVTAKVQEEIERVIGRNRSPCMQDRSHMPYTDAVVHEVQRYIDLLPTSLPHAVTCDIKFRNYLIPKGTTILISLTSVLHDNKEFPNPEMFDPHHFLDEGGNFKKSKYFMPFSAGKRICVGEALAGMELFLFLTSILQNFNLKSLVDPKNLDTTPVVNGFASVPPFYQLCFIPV
Chain of Cytochrome P450 2D6 (P10635 whole entry): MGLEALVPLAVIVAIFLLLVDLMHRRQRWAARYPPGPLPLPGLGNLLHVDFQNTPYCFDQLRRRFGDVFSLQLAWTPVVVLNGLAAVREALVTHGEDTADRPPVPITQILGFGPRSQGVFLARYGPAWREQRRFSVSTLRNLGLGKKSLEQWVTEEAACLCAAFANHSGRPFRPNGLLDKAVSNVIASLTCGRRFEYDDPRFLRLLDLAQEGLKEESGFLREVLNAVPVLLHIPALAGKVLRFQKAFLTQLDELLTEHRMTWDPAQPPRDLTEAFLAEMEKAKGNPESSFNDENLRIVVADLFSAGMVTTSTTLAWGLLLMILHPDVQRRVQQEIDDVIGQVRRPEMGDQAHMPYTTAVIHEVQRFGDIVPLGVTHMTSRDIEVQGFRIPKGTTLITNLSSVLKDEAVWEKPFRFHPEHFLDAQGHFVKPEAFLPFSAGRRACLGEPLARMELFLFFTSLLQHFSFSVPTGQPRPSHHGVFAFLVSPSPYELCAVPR
Chain of Cytochrome P450 3A4 (P08684 whole entry): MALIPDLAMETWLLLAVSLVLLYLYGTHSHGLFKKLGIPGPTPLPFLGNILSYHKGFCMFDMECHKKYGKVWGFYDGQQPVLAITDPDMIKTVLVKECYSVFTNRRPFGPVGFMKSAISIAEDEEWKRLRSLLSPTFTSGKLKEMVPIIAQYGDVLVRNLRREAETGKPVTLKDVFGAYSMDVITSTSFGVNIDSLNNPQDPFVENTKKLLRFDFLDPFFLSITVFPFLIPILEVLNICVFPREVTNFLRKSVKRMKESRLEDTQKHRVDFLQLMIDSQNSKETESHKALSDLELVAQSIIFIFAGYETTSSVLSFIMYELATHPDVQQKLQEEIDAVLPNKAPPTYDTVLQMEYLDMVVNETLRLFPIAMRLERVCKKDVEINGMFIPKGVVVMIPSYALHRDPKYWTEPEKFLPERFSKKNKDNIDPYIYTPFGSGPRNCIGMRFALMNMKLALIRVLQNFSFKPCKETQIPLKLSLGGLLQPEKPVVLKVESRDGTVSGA
Chain of Albumin (P02768 whole entry): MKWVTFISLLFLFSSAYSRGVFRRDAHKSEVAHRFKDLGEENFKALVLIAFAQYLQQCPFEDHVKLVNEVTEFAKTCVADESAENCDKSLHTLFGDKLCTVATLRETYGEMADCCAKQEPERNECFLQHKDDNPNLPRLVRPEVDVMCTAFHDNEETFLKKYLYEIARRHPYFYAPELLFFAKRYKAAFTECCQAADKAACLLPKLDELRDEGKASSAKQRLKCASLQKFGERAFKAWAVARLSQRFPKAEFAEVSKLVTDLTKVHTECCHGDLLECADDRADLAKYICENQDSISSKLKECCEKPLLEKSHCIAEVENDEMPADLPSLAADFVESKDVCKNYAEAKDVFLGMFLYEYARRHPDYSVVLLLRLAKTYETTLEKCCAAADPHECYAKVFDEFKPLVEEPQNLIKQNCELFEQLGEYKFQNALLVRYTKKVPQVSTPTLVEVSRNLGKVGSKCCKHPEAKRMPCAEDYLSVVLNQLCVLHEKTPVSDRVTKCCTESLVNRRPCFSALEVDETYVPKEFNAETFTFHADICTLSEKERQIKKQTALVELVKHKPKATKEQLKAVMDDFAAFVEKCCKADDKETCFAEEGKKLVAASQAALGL

IC50 [1]	IC50 [2]	IC50 (Blood [3])	Compound	other results
6.31 nM	3.98 nM	251 nM	O=S1(=O)CCC(NS(=O)(=O)c2ccc(-c3ccnc4[nH]c(C5CC5)cc34)cc2)CC1	
200 nM	15.8 nM	2510 nM	O=S(=O)(NCCO)c1ccc(-c2ccnc3[nH]c(C(F)(F)F)cc23)cc1	
100 nM	20 nM	1260 nM	CN(C)Cc1cc2c(-c3ccc(S(=O)(=O)NC4CCS(=O)(=O)CC4)cc3)ccnc2[nH]1	
25.1 nM	7.94 nM	631 nM	CC(C)(C)c1cc2c(-c3ccc(S(=O)(=O)NC4CCS(=O)(=O)CC4)cc3)ccnc2[nH]1	
		3160 nM	Cc1cc2c(-c3ccc(S(=O)(=O)N(C)CCO)cc3)ccnc2[nH]1	Activity (Albumin): 91%; IC50 [4]: 794 nM
31.6 nM	15.8 nM	631 nM	O=S1(=O)CCC(NS(=O)(=O)c2ccc(-c3ccnc4[nH]c(C5CCNCC5)cc34)cc2)CC1	
251 nM	7.94 nM	501 nM	C[C@@H](CO)NS(=O)(=O)c1ccc(-c2ccnc3[nH]c(C4CC4)cc23)cc1	half-life [5]: 54 min; clearance [6]: 15 mL/min/kg; bioavailability [7]: 29%
794 nM	20 nM	1000 nM	CC(C)(C)c1cc2c(-c3ccc(S(=O)(=O)NCCO)cc3)ccnc2[nH]1	
6.31 nM	6.31 nM	251 nM	CC(C)c1cc2c(-c3ccc(S(=O)(=O)NC4CCS(=O)(=O)CC4)cc3)ccnc2[nH]1	
		2510 nM	Cc1cc2c(-c3ccc(S(=O)(=O)NCCO)cc3)ccnc2[nH]1	
316 nM	20 nM	1260 nM	C[C@@H](CO)NS(=O)(=O)c1ccc(-c2ccnc3[nH]c(C(F)(F)F)cc23)cc1	half-life [5]: 192 min; clearance [6]: 7 mL/min/kg; bioavailability [7]: 83%
79.4 nM	79.4 nM	1000 nM	Cc1cc2c(-c3ccc(S(=O)(=O)NC4CCS(=O)(=O)CC4)cn3)ccnc2[nH]1	
6.31 nM	5.01 nM	398 nM	CCc1cc2c(-c3ccc(S(=O)(=O)NC4CCS(=O)(=O)CC4)cc3)ccnc2[nH]1	
7.94 nM	12.6 nM	398 nM	Cc1cc2c(-c3ccc(S(=O)(=O)NC4CCS(=O)(=O)CC4)nc3)ccnc2[nH]1	
50.1 nM	15.8 nM	1260 nM	O=S1(=O)CCC(NS(=O)(=O)c2ccc(-c3ccnc4[nH]c(Cn5ccnn5)cc34)cc2)CC1	
		398 nM	Cc1cc2c(-c3ccc(S(=O)(=O)NC4CCS(=O)(=O)CC4)cc3)ccnc2[nH]1	
158 nM	794 nM	3160 nM	Cc1cc2c(-c3ncc(S(=O)(=O)NC4CCS(=O)(=O)CC4)cn3)ccnc2[nH]1	
200 nM	7.94 nM	1260 nM	O=S(=O)(NCCO)c1ccc(-c2ccnc3[nH]c(C4CC4)cc23)cc1	half-life [5]: 36 min; inhibition (Rattus norvegicus [8]): Active; IC50 (Cytochrome P450 2C9): 7000 nM; clearance [6]: 13 mL/min/kg; fraction unbound [9]: 0.066; fraction unbound [10]: 0.07; IC50 (Cytochrome P450 3A4): > 10000 nM; solubility [11]: 64 µM (≈ 22.9 µg/mL); IC50 (Cytochrome P450 2D6): > 10000 nM; IC50 [4]: 200 nM; CLH (Hepatocyte [12]): < 1 mL/min/g; IC50 (Cytochrome P450 1A2): > 10000 nM; ED50 (Rattus norvegicus [13]): 28.2 µmol/kg; inhibition (Rattus norvegicus [13]): Dose-dependent effect; Vd [14]: 0.6 L/kg; CLH (Hepatocyte [15]): < 1 mL/min/g; bioavailability [7]: 49%; IC50 (Blood [16]): 6310 nM; fraction unbound [17]: 0.024; IC50 [18]: > 50100 nM
316 nM	6.31 nM	1000 nM	CC(C)(O)CNS(=O)(=O)c1ccc(-c2ccnc3[nH]c(C4CC4)cc23)cc1	half-life [5]: 42 min; clearance [6]: 14 mL/min/kg; bioavailability [7]: 100%
200 nM	10 nM	1000 nM	Cc1cc2c(-c3ccc(S(=O)(=O)NCC(C)(C)O)cc3)ccnc2[nH]1	half-life [5]: 36 min; clearance [6]: 70 mL/min/kg; bioavailability [7]: 32%
398 nM	7.94 nM	1580 nM	CC(C)c1cc2c(-c3ccc(S(=O)(=O)NCCO)cc3)ccnc2[nH]1	half-life [5]: 27 min; clearance [6]: 39 mL/min/kg; Vd [14]: 0.8 L/kg; bioavailability [7]: 18%

From ChEMBL document CHEMBL2163232, “4-Phenyl-7-azaindoles as potent, selective and bioavailable IKK2 inhibitors demonstrating good in vivo efficacy” (Bioorg Med Chem Lett, 2012)
